Source: PMC8154199 (JACS Au, 2021)

Legend:
[1] = CID-ESI-MS stability of heme-drug complexes; assay type: binding; details: 4-heme m/z 960.2; AQ-heme m/z 971.3; CQ-heme m/z 935.4
Outline: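 Hematin was made fresh from hemin in 50% ammonia. Test compound stock was in ACN or water. Hematin and compound were mixed equimolar at 100 μM in CH3CN/H2O (50:50), then diluted to 50 μM in ACN/H2O/HCOOH (50:50:1). Samples were infused at 5 μL·min–1 into an orthogonal ESI-TOF. CID used capillary exit (cone) voltage 120–400 V in 20 V steps, and adduct stability responses were plotted against voltage.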

[2] = tested on: P. falciparum strain Dd2; assay: Growth inhibition assay with highly synchronized P. falciparum, SYBR green; assay type: cell-based; details: Plasmodium falciparum, DD2, 72 h, read-out: IC50 P. falciparum Dd2
[3] = tested on: human fibroblasts hMRC-5; assay: Toxicity against human fibroblasts hMRC-5; assay type: cell-based; details: Fibroblast, read-out: IC50 hMRC-5
[4] = Probe solubility in aqueous ACN by absorbance kinetics; assay type: physicochemical; details: aqueous ACN solutions (Figure S16)
Outline: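 Solubility was assessed in 2% ACN by spectrophotometric absorbance kinetics over decreasing test compound concentrations, starting at 20 μM.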

solubility sequence, from the less to the most soluble [4]	SMILES	residual complex at high fragmentor voltage (ion abundance) [1]	IC50 [2]	IC50 [3]
–	CCN(CC)CCCC(C)Nc1ccnc2cc(Cl)ccc12 (centres unmarked) [chloroquine, reference compound]	did not show a residual covalent adduct	0.189 µM	–
–	C#Cc1ccc(CC2=C(C)C(=O)c3ccccc3C2=O)cc1 [probe 11, 2-(4-ethynylbenzyl)-3-methylnaphthalene-1,4-dione]	–	0.049 ± 0.015 µM	> 64 µM
–	CN(C)c1ccc2nc3ccc(=[N+](C)C)cc-3sc2c1 [methylene blue, reference compound]	–	0.007 µM	–
probe 10 < probe 8 ≈ probe 7 < probe 9	C#Cc1ccc(C(=O)C2=C(C)C(=O)c3ccccc3C2=O)cc1 [probe 7]	–	1.81 ± 0.302 µM	20.5 µM
